Calls of active or inactive are those of the source. No cut-off for these calls is given here.
Assays:
[1] = biological target: T1, Sodium- and chloride-dependent glycine transporter 1 (Rattus norvegicus) (UniProt P28572); experiment: Binding affinity to GlyT1 in rat brain striatum at 0.03 to 0.04 nM preincubated for 20 mins in binding buffer before compound addition measured after 30 mins by autoradiography in presence of 10 mM GlyT1 substrate glycine relative to control; format: tissue-based; conditions: tested as the 125I-labelled form
T1 sequence (whole entry): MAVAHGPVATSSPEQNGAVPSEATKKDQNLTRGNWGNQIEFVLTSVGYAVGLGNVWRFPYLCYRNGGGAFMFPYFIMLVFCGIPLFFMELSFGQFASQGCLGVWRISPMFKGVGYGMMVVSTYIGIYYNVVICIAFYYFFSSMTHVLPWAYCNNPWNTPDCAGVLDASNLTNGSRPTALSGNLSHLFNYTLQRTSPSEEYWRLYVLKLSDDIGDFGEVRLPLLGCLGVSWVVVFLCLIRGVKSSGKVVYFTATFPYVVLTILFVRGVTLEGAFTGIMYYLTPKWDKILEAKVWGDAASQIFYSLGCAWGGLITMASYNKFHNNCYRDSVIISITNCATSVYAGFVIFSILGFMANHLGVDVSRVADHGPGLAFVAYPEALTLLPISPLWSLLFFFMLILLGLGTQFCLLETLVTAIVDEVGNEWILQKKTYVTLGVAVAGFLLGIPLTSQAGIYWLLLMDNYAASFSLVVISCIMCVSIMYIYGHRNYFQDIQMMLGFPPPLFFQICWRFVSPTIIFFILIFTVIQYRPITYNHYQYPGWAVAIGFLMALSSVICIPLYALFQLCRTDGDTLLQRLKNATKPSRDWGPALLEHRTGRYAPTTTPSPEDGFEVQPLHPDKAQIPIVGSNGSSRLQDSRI

Mus musculus [2] = experiment: In vivo binding affinity to GlyT1 in ddY mouse brain hippocampus at 33.3 kBq, iv after 60 mins in presence of SSR504734 2 mg/kg, iv administered 15 mins prior to compound administration relative to control; format: functional, organism-based; design: dose 2 mg/kg; conditions: tested as the 125I-labelled form
Method in brief: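 Male ddY mice (6 W, 30–35 g) were given [125I]5 (ca. 33.3 kBq, 0.1 mL) iv via tail vein. Blocker (2 mg/kg in 30% DMSO/saline) was given iv 15 min before the tracer. Mice were killed 30 or 60 min after injection and the brain regions were dissected and weighed. Gamma counting gave % dose/g, compared with control; n = 5–6.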

[3] = biological target: T1, Sodium- and chloride-dependent glycine transporter 1 (Rattus norvegicus); experiment: Binding affinity to GlyT1 in rat brain corpus callosum at 0.03 to 0.04 nM preincubated for 20 mins in binding buffer before compound addition measured after 30 mins by autoradiography in presence of 10 mM GlyT1 substrate glycine relative to control; format: tissue-based; conditions: tested as the 125I-labelled form
Method in brief: (§1)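 Rat brain sagittal sections (20 µm) preincubated 20 min at 25 °C in Tris-HCl buffer pH 7.5 (NaCl, KCl, MgCl2, CaCl2), then 30 min at 25 °C with [125I] tracer (100 kBq, 0.03–0.04 nM) plus competitor (10 µM; glycine 1 or 10 mM). Cold washes, imaging plate 3 days, ROI PSL minus background per mm². % control from ≥triplicate slices, three rats.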

Mus musculus [4] = experiment: In vivo binding affinity to GlyT1 in ddY mouse brain hippocampus at 33.3 kBq, iv after 30 mins in presence of SSR504734 2 mg/kg, iv administered 15 mins prior to compound administration relative to control; format: functional, organism-based; design: dose 2 mg/kg; conditions: tested as the 125I-labelled form
Method in brief: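 Blocking study in male ddY mice (6 weeks, 30–35 g). The blocker (2 mg/kg in 30% DMSO/saline) was injected i.v. 15 min before about 33.3 kBq [125I]tracer i.v.; mice were killed at 30 or 60 min. Brains were divided into cortex, corpus callosum, hippocampus, thalamus, midbrain, medulla and cerebellum, weighed and gamma-counted as % dose/g. Values are mean ± SD, n = 5–6, compared to control by Kruskal–Wallis with Dunn's post-test.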

[5] = biological target: T1, Sodium- and chloride-dependent glycine transporter 1 (Rattus norvegicus); experiment: Binding affinity to GlyT1 in rat brain cerebellum at 0.03 to 0.04 nM preincubated for 20 mins in binding buffer before compound addition measured after 30 mins by autoradiography in presence of 0.01 mM GlyT1 inhibitor SSR504734 relative to control; format: tissue-based; conditions: tested as the 125I-labelled form; method in brief: as §1
[6] = biological target: T1, Sodium- and chloride-dependent glycine transporter 1 (Rattus norvegicus); experiment: Binding affinity to GlyT1 in rat brain cerebellum at 0.03 to 0.04 nM preincubated for 20 mins in binding buffer before compound addition measured after 30 mins by autoradiography in presence of 0.01 mM GlyT1 inhibitor HPCP relative to control; format: tissue-based; conditions: tested as the 125I-labelled form; method in brief: as §1
[7] = biological target: T1, Sodium- and chloride-dependent glycine transporter 1 (Rattus norvegicus); experiment: Binding affinity to GlyT1 in rat brain medullary region at 0.03 to 0.04 nM preincubated for 20 mins in binding buffer before compound addition measured after 30 mins by autoradiography in presence of GlyT1 inhibitor N-Me-SSR504734 relative to control; format: tissue-based; conditions: tested as the 125I-labelled form; method in brief: as §1
Mus musculus [8] = experiment: In vivo binding affinity to GlyT1 in ddY mouse brain medullary region at 200 kBq, iv after 60 mins by autoradiography relative to control; format: functional, organism-based; conditions: Medulla of organ, tested as the 125I-labelled form
Method in brief: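 Male ddY mice were injected iv with [125I]5 (200 kBq) and killed 60 min post-injection. For blocking, unlabeled blocker (2 mg/kg) was given iv 15 min before the tracer. Frozen brain sagittal sections (20 μm) were exposed to an imaging plate for 7 days. Regional radioactivity was read as PSL/mm² (n = 5) and compared with control by Kruskal–Wallis with Dunn's post-test.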

[9] = biological target: T1, Sodium- and chloride-dependent glycine transporter 1 (Rattus norvegicus); experiment: Binding affinity to GlyT1 in rat brain midbrain at 0.03 to 0.04 nM preincubated for 20 mins in binding buffer before compound addition measured after 30 mins by autoradiography in presence of 0.01 mM GlyT1 inhibitor HPCP relative to control; format: tissue-based; conditions: tested as the 125I-labelled form; method in brief: as §1
Mus musculus [10] = experiment: In vivo binding affinity to GlyT1 in ddY mouse brain striatum at 200 kBq, iv after 60 mins by autoradiography relative to control; format: functional, organism-based; conditions: tested as the 125I-labelled form
[11] = biological target: T1, Sodium- and chloride-dependent glycine transporter 1 (Rattus norvegicus); experiment: Binding affinity to GlyT1 in rat brain medullary region at 0.03 to 0.04 nM preincubated for 20 mins in binding buffer before compound addition measured after 30 mins by autoradiography in presence of 1 mM GlyT1 substrate glycine relative to control; format: tissue-based; conditions: tested as the 125I-labelled form; method in brief: as §1
Spleen [12] = experiment: Drug uptake in ddY mouse spleen at 11.1 kBq, iv after 5 min by gamma counting; format: ADME, organism-based; conditions: in vivo
Method in brief: (§2)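 Male ddY mice (6 weeks, 30–35 g) were given about 11.1 kBq of [125I]tracer in 0.1 mL i.v. via the tail vein. At each time point the animals were killed and organs dissected, weighed and gamma-counted. Uptake is expressed as % injected dose per gram of tissue, mean ± SD, n = 5–6.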

Blood = experiment: Drug uptake in ddY mouse blood at 11.1 kBq, iv after 15 min by gamma counting; format: ADME, organism-based; conditions: in vivo
Method in brief: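 Male ddY mice (6 weeks, 30–35 g) received about 11.1 kBq [125I]tracer in 0.1 mL i.v. via tail vein. Killed at set times, organs dissected and weighed, radioactivity gamma counted. Reported as % injected dose/g tissue, mean ± SD, n = 5–6.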

Spleen [13] = experiment: Drug uptake in ddY mouse spleen at 11.1 kBq, iv after 15 min by gamma counting; format: ADME, organism-based; conditions: in vivo; method in brief: as §2
Nucleic Acid = experiment: Ratio of drug level in brain to blood in ddY mouse at 11.1 kBq, iv after 30 min by gamma counting; format: ADME, organism-based; conditions: 0.5 h
Pancreas = experiment: Drug uptake in ddY mouse pancreas at 11.1 kBq, iv after 15 min by gamma counting; format: ADME, organism-based; conditions: in vivo; method in brief: as §2

Row | Structure (SMILES) | Activity [1] [%] | Activity (Mus musculus [2]) | Activity [3] [%] | Activity (Mus musculus [4]) | Activity [5] [%] | Activity [6] [%] | Activity [7] [%] | Activity (Mus musculus [8]) | Activity [9] [%] | Activity (Mus musculus [10]) | Activity [11] [%] | Drug uptake (Spleen [12]) [% ID/g] | Drug uptake (Blood) [% ID/g] | Drug uptake (Spleen [13]) [% ID/g] | Ratio (Nucleic Acid) | Drug uptake (Pancreas) [% ID/g]
1 | CN1CCCC[C@H]1[C@@H](NC(=O)c1cccc(C(F)(F)F)c1I)c1ccccc1 | 47.6 | inactive | 39.6 | inactive | 27.7 | 23 | 20.6 | Active | 19.7 | inactive | 104 | – | – | – | – | –
2 | CN1CCCC[C@H]1[C@@H](NC(=O)c1cccc(C(F)(F)F)c1[125I])c1ccccc1 | – | – | – | – | – | – | – | – | – | – | – | 5.11 | 0.69 | 5.5 | 2.46 | 7.93
